The record followed here is ChEMBL document CHEMBL3992512, “The Discovery and Hit-to-Lead Optimization of Tricyclic Sulfonamides as Potent and Efficacious Potentiators of Glycine Receptors” (J Med Chem, 2017).

Where only a bound is given, the exact number is not on record here.

Usually Papp stands for the rate of passage across a membrane or cell layer, normalised by area and donor concentration. For orientation: efflux ratio means a quotient of directional permeabilities that is used to spot active efflux.

Series [1] addresses Glycine receptor alpha-3/beta (Homo sapiens) (UniProt O75311+P48167). Put plainly: Positive allosteric modulation of human glycine alpha3beta receptor expressed in HEK293T cells assessed as compound concentration required to induce up to 3-fold leftward shift in glycine-induced increase in chloride ion flux after 4 mins by Schild plot analysis. It counts as cell-based. The essentials:
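HEK293T cells stably expressing human GlyRα3β, ~12000 cells/well, plated overnight and loaded with membrane potential blue dye. Glycine 1:2 dilution series premixed with compound at varying concentrations in HEPES/NaCl/mannitol buffer, pH 7.4. FLIPR fluorescence read 4 min and processed as AUC over baseline. mEC₃ is the lowest tested concentration giving a ≥3-fold leftward shift of glycine EC₅₀.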

The nature of series [2]: Intrinsic clearance in mouse liver microsomes up to 40 mins in presence of NADPH. To be noted: read-out: CLH. It counts as ADME, microsome. Background: Liver microsomes are vesicles of endoplasmic reticulum, rich in cytochrome P450 enzymes.
Series [3] in a line: Passive apparent permeability in MDCK cells. It counts as ADME, cell-based, Canis lupus familiaris. To be noted: dog. Summed up: (§1)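 Bidirectional transport at 5 μM, in triplicate, across MDCK cells carrying control vector, human MDR1 or human ABCG2 (BCRP). Passive Papp is the mean of both directions in vector-control cells. Efflux ratios come from the MDR1 and BCRP lines.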

Series [4] has as its system human MDR1. Put plainly: Efflux ratio of passive apparent permeability in MDCK cells harboring human MDR1. It counts as ADME, cell-based, Canis lupus familiaris. The conditions noted are these: dog. Summed up: as §1
Series [5] has as its system human BCRP. Put plainly: Efflux ratio of passive apparent permeability in MDCK cells harboring human BCRP. To be noted: dog. Type of series: ADME, cell-based, Canis lupus familiaris. Summed up: as §1

As to `CN1C(=O)[C@@H]2CN(S(=O)(=O)c3ccc4c(c3)OCO4)C[C@]2(C)c2cnccc21` (racemic), in series [1], the MEC was greater than 25 µM.
As to `CN1C(=O)[C@H]2CN(S(=O)(=O)c3ccc4c(c3)OCO4)C[C@H]2c2ccccc21`, the MEC in series [1] worked out at 6.3 µM. Further, the microsomal CLint in series [2] was 2440 µL/min/mg.
For the compound `CN1C(=O)[C@@H]2CN(S(=O)(=O)c3ccc4c(c3)OCO4)C[C@@H]2c2ccncc21` (racemic), the MEC in series [1] came out at 6.3 µM. In addition, the microsomal CLint in series [2] turned out to be 225 µL/min/mg.
As to `CN1C(=O)[C@@H]2CN(S(=O)(=O)c3ccc4ncn(C)c4c3)C[C@@H]2c2cnccc21`, in series [1], the MEC turned out to be 3.1 µM.
Turning to `C[C@H]1[C@H]2c3cnccc3N(C)C(=O)[C@H]2CN1S(=O)(=O)c1ccc2c(c1)OCO2`, the MEC in series [1] is greater than 25 µM.
On the same count and under the same terms, then `CN1C(=O)[C@]2(C#N)CN(S(=O)(=O)c3ccc4c(c3)OCO4)C[C@@H]2c2cnccc21` (racemic), with greater than 25 µM.
As for `CN1C(=O)[C@@H]2CN(S(=O)(=O)c3ccc(F)c(Cl)c3)C[C@@H]2c2cnccc21`, the MEC in series [1] stood at 3.1 µM. For the same compound, the microsomal CLint in series [2] was 432 µL/min/mg. Further, the Papp in series [3] worked out at 49 ×10⁻⁶ cm/s. Also, the efflux ratio in series [4] worked out at 1.2; in series [5], 1.1.
`CN1C(=O)[C@@H]2CN(S(=O)(=O)c3ccc4c(c3)OCO4)C[C@@H]2c2cc(F)ccc21` (racemic): in series [1], the MEC stood at 0.78 µM. For the same compound, the microsomal CLint in series [2] was 761 µL/min/mg.
`C[C@@H]1[C@@H]2C(=O)N(C)c3ccncc3[C@@H]2CN1S(=O)(=O)c1ccc2c(c1)OCO2`: the MEC in series [1] was 3.1 µM.
Turning to `CN1C(=O)[C@@H]2CN(S(=O)(=O)c3ccc4c(c3)OCO4)C[C@@H]2c2cccnc21` (racemic), the MEC in series [1] worked out at 3.1 µM. Further, the microsomal CLint in series [2] amounted to 760 µL/min/mg.
Turning to `C[C@@H]1[C@@H]2c3cnccc3N(C)C(=O)[C@@H]2CN1S(=O)(=O)c1ccc2c(c1)OCO2`, the MEC in series [1] is greater than 25 µM.
On to `CN1C(=O)[C@@H]2CN(S(=O)(=O)c3ccc4c(c3)OCO4)C[C@@H]2c2cc(O)ccc21`, for which the MEC in series [1] stood at 0.39 µM. The microsomal CLint in series [2] turned out to be 499 µL/min/mg. Besides, in series [3], the Papp was determined as 18 ×10⁻⁶ cm/s. In addition, the figures for the efflux ratio in series [4] and in series [5] were 3.2 and 3.1, respectively.
Consider `CN1C(=O)[C@@H]2CN(S(=O)(=O)c3ccc4c(c3)OCO4)C[C@@H]2c2cc(C#N)ccc21` (racemic), for which the MEC in series [1] is 12.5 µM. Also, in series [2], the microsomal CLint was determined as 374 µL/min/mg.
`CN1C(=O)[C@@H]2CN(S(=O)(=O)c3ccc4ccoc4c3)C[C@@H]2c2cnccc21`: the MEC in series [1] came out at 1.56 µM. Further, the microsomal CLint in series [2] stood at 115 µL/min/mg.
With `CN1C(=O)[C@]2(F)CN(S(=O)(=O)c3ccc4c(c3)OCO4)C[C@@H]2c2cnccc21` (racemic), in series [1], the MEC was greater than 25 µM.
In the case of `O=S(=O)(c1ccc2c(c1)OCO2)N1C[C@@H]2c3nccn3-c3ccccc3[C@@H]2C1`, the MEC in series [1] came to 6.3 µM. In addition, the microsomal CLint in series [2] turned out to be 1670 µL/min/mg.
On to `C[C@@H]1[C@H]2c3cnccc3N(C)C(=O)[C@H]2CN1S(=O)(=O)c1ccc2c(c1)OCO2`, for which the MEC in series [1] was greater than 25 µM.
The same measure, in the same setting: under `C[C@H]1[C@@H]2C(=O)N(C)c3ccncc3[C@@H]2CN1S(=O)(=O)c1ccc2c(c1)OCO2` stands greater than 25 µM; under `C[C@H]1[C@@H]2c3cnccc3N(C)C(=O)[C@@H]2CN1S(=O)(=O)c1ccc2c(c1)OCO2`, greater than 25 µM; under `CN1C(=O)[C@]2(C)CN(S(=O)(=O)c3ccc4c(c3)OCO4)C[C@@H]2c2ccccc21` (single isomer, unassigned), greater than 25 µM.
For the compound `CN1C(=O)[C@@H]2CN(S(=O)(=O)c3ccn4ccnc4c3)C[C@@H]2c2cnccc21`, in series [1], the MEC is 3.1 µM. In addition, the microsomal CLint in series [2] is 36 µL/min/mg. The Papp in series [3] was 16 ×10⁻⁶ cm/s. Moreover, the efflux ratio came to 30 in series [4] and 8.3 in series [5].
